Assay results reported in ChEMBL document CHEMBL1128448, “Synthesis and antifungal activity of new azole derivatives containing an N-acylmorpholine ring” (1995).
≈ marks a conversion by molar mass, not a printed value.

Columns and labels:
Aspergillus fumigatus [1] = experiment: In vivo evaluation of minimum inhibitory concentration against Aspergillus fumigatus 33; assay type: functional; conditions: in the assay text read “In vitro” for “In vivo”
Method in brief: (§1)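 Agar dilution MIC. Inocula were 10^5 cfu/mL; 10 µL was spotted onto Kimmig's agar with 0.5% glycerol containing twofold drug dilutions (80 to 0.025 µg/mL). Drug stocks were 800 µg/mL in 50% ethanol. Plates were incubated at 25 °C, 48 h for yeasts and 120 h for molds and dermatophytes.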

Aspergillus niger = experiment: In vitro evaluation of minimum inhibitory concentration against Aspergillus niger 18; assay type: functional; conditions: Aspergillus niger; read-out: MIC
Method in brief: (§2)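 Stocks are 800 μg/mL in 50% ethanol. Each plate gets 10 μL of inoculum at 10^5 cfu/mL. Incubation at 25 °C, 48 h for yeasts and 120 h for dermatophytes and molds. Organisms are ATCC strains or clinical isolates.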

Candida albicans [2] = experiment: In vitro evaluation of minimum inhibitory concentration against Candida albicans 76; assay type: functional; method in brief: as §2
Candida albicans [3] = experiment: In vivo evaluation of minimum inhibitory concentration against Candida albicans 406; assay type: functional
Method in brief: (§3)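 Broth macrodilution MIC following NCCLS M27-P, in RPMI-1640 buffered with 0.165 M MOPS. Fluconazole was dissolved in water and other drugs in DMSO. C. parapsilosis ATCC 22019 served as the reference strain in every run. MIC was the lowest concentration giving turbidity at or below the 80% inhibition standard.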

Candida albicans [4] = experiment: In vivo evaluation of minimum inhibitory concentration against Candida albicans 60; assay type: functional; method in brief: as §3
[5] = tested on: Meyerozyma guilliermondii; experiment: In vitro evaluation of minimum inhibitory concentration against Candida guilliermondii 26; assay type: functional; method in brief: as §2
Pichia kudriavzevii = experiment: In vitro evaluation of minimum inhibitory concentration against Candida krusei 70; assay type: functional; conditions: Pichia kudriavzevii; read-out: MIC; method in brief: as §2
Candida parapsilosis = experiment: In vitro evaluation of minimum inhibitory concentration against Candida parapsilosis 61; assay type: functional; method in brief: as §2
Candida tropicalis = experiment: In vitro evaluation of minimum inhibitory concentration against Candida tropicalis 2.11; assay type: functional; method in brief: as §2
Mus sp. [6] = experiment: In vivo evaluation of % survival rate after peroral administration on 3rd day at dose 2.5 mg/kg; assay type: functional; conditions: Mus sp., po
Mus sp. [7] = experiment: In vivo evaluation of % survival rate after peroral administration on 5th day at dose 2.5 mg/kg; assay type: functional; conditions: Mus sp., po
Mus sp. [8] = experiment: In vivo evaluation of % survival rate after peroral administration on 7th day at dose 2.5 mg/kg; assay type: functional; conditions: Mus sp., po
Mus sp. [9] = experiment: In vivo evaluation of % survival rate after peroral administration on 9th day at dose 2.5 mg/kg; assay type: functional; conditions: Mus sp., po
Microsporum canis = experiment: In vitro evaluation of minimum inhibitory concentration against Microsporum canis 47; assay type: functional; method in brief: as §2
Nannizzia gypsea = experiment: In vitro evaluation of minimum inhibitory concentration against Microsporum gypseum 22; assay type: functional; method in brief: as §2
Nakaseomyces glabratus [10] = experiment: In vitro evaluation of minimum inhibitory concentration against Torulopsis glabrata 78; assay type: functional; method in brief: as §2
Trichophyton benhamiae = experiment: In vitro evaluation of minimum inhibitory concentration against Trichophyton mentagrophytes 23; assay type: functional, Arthroderma benhamiae; method in brief: as §2
Trichophyton rubrum = experiment: In vitro evaluation of minimum inhibitory concentration against Trichophyton rubrum 90; assay type: functional; method in brief: as §2
Rhodotorula mucilaginosa = experiment: In vitro evaluation of minimum inhibitory concentration against Rhodotorula rubra 16; assay type: functional; method in brief: as §2
Kluyveromyces marxianus [11] = experiment: In vitro evaluation of minimum inhibitory concentration against Candida pseudotropicalis 13; assay type: functional; method in brief: as §2
Aspergillus flavus = experiment: In vitro evaluation of minimum inhibitory concentration against Aspergillus flavus 19; assay type: functional; conditions: Aspergillus flavus; read-out: MIC; method in brief: as §2
Aspergillus fumigatus [12] = experiment: In vitro evaluation of minimum inhibitory concentration against Aspergillus fumigatus 33; assay type: functional; method in brief: as §2
Candida albicans [13] = experiment: In vivo evaluation of minimum inhibitory concentration against Candida albicans 76; assay type: functional; method in brief: as §3
[14] = tested on: Meyerozyma guilliermondii; experiment: In vivo evaluation of minimum inhibitory concentration against Candida guilliermondii 26; assay type: functional; conditions: in the assay text read “In vitro” for “In vivo”; method in brief: as §1
Kluyveromyces marxianus [15] = experiment: In vivo Evaluation of minimum inhibitory concentration against Candida pseudotropicalis 13; assay type: functional; method in brief: as §2
Mus sp. [16] = experiment: In vivo evaluation of % survival rate after peroral administration on 3rd day at dose 0.5 mg/kg; assay type: functional; conditions: route oral
Mus sp. [17] = experiment: In vivo evaluation of % survival rate after peroral administration on 3rd day at dose 1 mg/kg; assay type: functional
Mus sp. [18] = experiment: In vivo evaluation of % survival rate after peroral administration on 5th day at dose 0.5 mg/kg; assay type: functional; conditions: route oral
Mus sp. [19] = experiment: In vivo evaluation of % survival rate after peroral administration on 5th day at dose 1 mg/kg; assay type: functional; conditions: route oral, 1 mg/kg
Mus musculus [20] = experiment: In vivo evaluation of % survival rate after peroral administration on 7th day at dose 0.5 mg/kg; assay type: functional; conditions: route oral, 0.5 mg/kg
Mus sp. [21] = experiment: In vivo evaluation of % survival rate after peroral administration on 7th day at dose 1 mg/kg; assay type: functional; conditions: route oral, 1 mg/kg
Mus sp. [22] = experiment: In vivo evaluation of % survival rate after peroral administration on 9th day at dose 0.5 mg/kg; assay type: functional; conditions: route oral, 0.5 mg/kg
Mus sp. [23] = experiment: In vivo evaluation of % survival rate after peroral administration on 9th day at dose 1 mg/kg; assay type: functional; conditions: route oral, 1 mg/kg
Rattus norvegicus [24] = experiment: In vivo evaluation of antifungal activity against vaginal candidosis in rat at dose 0.1 mg/kg on 10th day; assay type: functional
Method in brief: (§4)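 Groups of 10 female Wistar rats given estradiol 25 mg/kg sc on day -5, then vaginally inoculated with C. albicans on day 0. Infection is confirmed by culture of day-3 swabs. Compound is dosed orally once daily on days 3–5; controls get vehicle. Cure is scored by culture of vaginal swabs taken on days 10 and 15.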

Rattus norvegicus [25] = experiment: In vivo evaluation of antifungal activity against vaginal candidosis in rat at dose 0.1 mg/kg on 15th day; assay type: functional; method in brief: as §4
Rattus norvegicus [26] = experiment: In vivo evaluation of antifungal activity in against vaginal candidosis in rat at dose 0.25 mg/kg on 10th day; assay type: functional
Method in brief: (§5)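 Groups of 10 female Wistar rats given estradiol 25 mg/kg sc on day -5, infected intravaginally with C. albicans by sterile swab on day 0; infection confirmed on day 3 by swab culture (TSB, then Sabouraud agar). Oral dosing once daily on days 3, 4, 5; vehicle controls. Vaginal swabs cultured on days 10 and 15; read-out % cured (culture-negative).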

Rattus norvegicus [27] = experiment: In vivo evaluation of antifungal activity in against vaginal candidosis in rat at dose 0.25 mg/kg on 15th day; assay type: functional; method in brief: as §5
Nakaseomyces glabratus [28] = experiment: In vivo Evaluation of minimum inhibitory concentration against Torulopsis glabrata 78; assay type: functional; conditions: in the assay text read “In vitro” for “In vivo”; method in brief: as §2
Mus musculus [29] = experiment: In vivo evaluation of % survival rate after peroral administration on 3rd day at dose 5 mg/kg; assay type: functional; conditions: route oral
Mus musculus [30] = experiment: In vivo evaluation of % survival rate after peroral administration on 5th day at dose 5 mg/kg; assay type: functional; conditions: route oral
Mus musculus [31] = experiment: In vivo evaluation of % survival rate after peroral administration on 9th day at dose 5 mg/kg; assay type: functional; conditions: route oral
Mus musculus [32] = experiment: In vivo evaluation of % survival rate after peroral administration on 7th day at dose 5 mg/kg; assay type: functional; conditions: route oral
[33] = Candida albicans, read-out: MIC
[34] = Meyerozyma guilliermondii, read-out: MIC
[35] = Lodderomyces parapsilosis, read-out: MIC
[36] = Candida tropicalis, read-out: MIC
[37] = Microsporum canis, read-out: MIC
[38] = Nannizzia gypsea, read-out: MIC
[39] = Nakaseomyces glabratus, read-out: MIC
[40] = Trichophyton benhamiae, read-out: MIC
[41] = Trichophyton rubrum, read-out: MIC
[42] = Rhodotorula mucilaginosa, read-out: MIC
[43] = Kluyveromyces marxianus, read-out: MIC
[44] = Aspergillus fumigatus, read-out: MIC

Compound	MIC (Aspergillus niger) [µg/mL]	MIC [5, 34] [µg/mL]	MIC (Pichia kudriavzevii) [µg/mL]	MIC (Candida parapsilosis; [35]) [µg/mL]	MIC (Candida tropicalis; [36]) [µg/mL]	survival at 2.5 mg/kg (Mus sp. [6]) [%]	survival at 2.5 mg/kg (Mus sp. [7]) [%]	survival at 2.5 mg/kg (Mus sp. [8]) [%]	survival at 2.5 mg/kg (Mus sp. [9]) [%]	MIC (Microsporum canis; [37]) [µg/mL]	MIC (Nannizzia gypsea; [38]) [µg/mL]	MIC (Nakaseomyces glabratus [10]; [39]) [µg/mL]	MIC (Trichophyton benhamiae; [40]) [µg/mL]	MIC (Trichophyton rubrum; [41]) [µg/mL]	MIC (Rhodotorula mucilaginosa; [42]) [µg/mL]	MIC (Kluyveromyces marxianus [11]; [43]) [µg/mL]	MIC (Aspergillus flavus) [µg/mL]	MIC (Aspergillus fumigatus [12]; [44]) [µg/mL]	MIC (Candida albicans [13]) [µg/mL]	MIC (Candida parapsilosis) [µg/mL]	further results
C[C@H]1N(C(=O)c2ccc(C(F)(F)F)cc2)CC(=O)O[C@@]1(Cn1cncn1)c1ccc(C(F)(F)F)cc1 (racemic)	> 80	> 80	> 80	> 80	> 80	20	20	10	10	> 80	> 80	> 80	> 80	> 80	> 80	80 (≈ 156 µM)	> 80	–	–	–	MIC (Aspergillus fumigatus [1]): > 80 µg/mL; MIC (Candida albicans [2]; [33]): > 80 µg/mL; MIC (Candida albicans [3]; [33]): > 80 µg/mL; MIC (Candida albicans [4]; [33]): > 80 µg/mL
C[C@H]1N(C(=O)c2ccc(OCC(F)(F)F)cc2)CC(=O)O[C@@]1(Cn1cncn1)c1ccc(F)cc1F (racemic)	> 80	–	> 80	> 80	–	100	100	100	70	> 80	> 80	> 80	> 80	> 80	> 40	40 (≈ 78.4 µM)	> 80	> 80	80 (≈ 157 µM)	–	MIC [14]: > 80 µg/mL
C[C@H]1N(C(=O)c2ccc(OC(F)(F)F)cc2)CC(=O)O[C@@]1(Cn1cncn1)c1ccc(F)cc1F (racemic)	> 80	> 80	> 80	> 80	–	100	100	100	90	> 80	> 80	> 80	> 80	> 80	> 40	40 (≈ 80.6 µM)	> 80	> 80	80 (≈ 161 µM)	–	–
C[C@H]1N(C(=O)c2ccc(C(F)(F)F)cc2)CCO[C@@]1(Cn1cncn1)c1ccc(F)cc1F (stereo in doubt)	40 (≈ 85.8 µM)	–	80 (≈ 172 µM)	–	> 80	–	–	–	–	–	–	–	–	–	–	–	> 80	–	–	2.5 (≈ 5.36 µM)	MIC (Aspergillus fumigatus [12]): 10 µg/mL (≈ 21.4 µM); MIC (Kluyveromyces marxianus [15]): 40 µg/mL (≈ 85.8 µM); survival at 0.5 mg/kg (Mus sp. [16]): 100%; survival at 1 mg/kg (Mus sp. [17]; Mus sp., po): 100%; survival at 0.5 mg/kg (Mus sp. [18]): 100%; Survival (Mus sp. [19]): 100%; Survival (Mus musculus [20]): 100%; Survival (Mus sp. [21]): 100%; Survival (Mus sp. [22]): 100%; Survival (Mus sp. [23]): 100%; MIC (Microsporum canis): 10 µg/mL (≈ 21.4 µM); MIC (Nannizzia gypsea): 20 µg/mL (≈ 42.9 µM); Cure rate (Rattus norvegicus [24]): 10%; Cure rate (Rattus norvegicus [25]): 20%; Cure rate (Rattus norvegicus [26]): 40%; Cure rate (Rattus norvegicus [27]): 60%; MIC (Nakaseomyces glabratus [10]): 40 µg/mL (≈ 85.8 µM); MIC (Trichophyton benhamiae): 10 µg/mL (≈ 21.4 µM); MIC (Trichophyton rubrum): 10 µg/mL (≈ 21.4 µM); MIC (Rhodotorula mucilaginosa): >80 µg/mL
C[C@H]1N(C(=O)c2ccc(C(F)(F)F)cc2)CC(=O)O[C@@]1(Cn1cncn1)c1ccc(Cl)cc1Cl (stereo in doubt; (+)-32a)	–	–	–	–	–	–	–	–	–	–	–	–	–	–	–	–	–	–	–	>80	MIC (Candida albicans [2]): >80 µg/mL; MIC (Candida albicans [3]): >80 µg/mL; MIC (Candida albicans [4]): >80 µg/mL; MIC [5]: >80 µg/mL; MIC (Candida tropicalis): >80 µg/mL; Survival (Mus sp. [17]; route oral, 1 mg/kg): 0%; Survival (Mus sp. [19]): 0%; Survival (Mus sp. [21]): 0%; Survival (Mus sp. [23]): 0%; MIC (Nakaseomyces glabratus [28]): > 80 µg/mL; MIC (Kluyveromyces marxianus [11]): >80 µg/mL
C[C@H]1N(C(=O)c2ccc(C(F)(F)F)cc2)C[C@H](O)O[C@@]1(Cn1cncn1)c1ccc(F)cc1F (stereo in doubt; (+)-39a)	–	–	–	–	–	–	–	–	–	–	–	–	–	–	–	–	–	–	–	>80	MIC (Candida albicans [3]): >80 µg/mL; MIC (Candida albicans [4]): >80 µg/mL; survival at 5 mg/kg (Mus musculus [29]): 40%; survival at 5 mg/kg (Mus musculus [30]): 0%; survival at 5 mg/kg (Mus musculus [31]): 0%; MIC (Kluyveromyces marxianus [11]): >80 µg/mL; survival at 5 mg/kg (Mus musculus [32]): 0%
